Results gathered from unrelated publications.
Each line is one published result; the experiments were not run side by side.
Target: Interleukin-1 receptor-associated kinase 1 (IRAK1, Homo sapiens, UniProt P51617)

Structure (SMILES)	assay	conditions	quantity	result
Cc1ccc(NC(=O)c2ccnc(C(F)(F)F)c2)cc1-c1cc(OCCO)nc(N2CCOCC2)c1	binding	1 µM	remaining binding	100%
CCCCC(=O)Nc1ccc(-c2ccc3ncn(CCC)c(=O)c3c2)cn1	binding, competition with immobilised ligand	0.5 µM	remaining binding	75%
C[C@H]1CC[C@H](n2c3cnccc3c3cnc(Nc4ccc5c(n4)CCN(C(=O)CO)C5)nc32)CC1	cell-free assay	1 µM	remaining signal	23%
C1=C/COCc2cc(ccc2OCCN2CCCC2)Nc2nccc(n2)-c2cccc(c2)COC/1	binding	0.1 µM	remaining binding	0%
CO[C@@H]1[C@H](N(C)C(=O)c2ccccc2)C[C@H]2O[C@]1(C)n1c3ccccc3c3c4c(c5c6ccccc6n2c5c31)C(=O)NC4	enzyme activity, inhibitor	1 µM	inhibition	19%
Cc1cc(O)c(-c2ccc([C@@H](C)CN(C)C)cc2)c2c1[nH]c(=O)c1sccc12	enzyme activity, inhibitor	0.1 µM	inhibition	-2.56%
COc1ccc2oc(-c3ccc4nc(N)oc4c3)c/c(=N\c3ccccc3NC(=O)CCN)c2c1	binding	1 µM	remaining binding	102%
C=CC(=O)N1CCC([C@@H]2CCNc3c(C(N)=O)c(-c4ccc(Oc5ccccc5)cc4)nn32)CC1	enzyme activity, inhibitor	1 µM	inhibition	0%
C#Cc1cc(-c2cc(Nc3nc(N[C@@H](C)c4ccc(F)cn4)ncc3Cl)n[nH]2)ccc1C=O	enzyme activity, inhibitor	0.2 µM	inhibition	10.8%
